26 molecules from ChEMBL document CHEMBL1126301, “Anti-HIV-I activity of linked lexitropsins” (J Med Chem, 1992) can be followed below.

In general, pIC50 refers to the negative decadic logarithm of the IC50, by convention in mol/L. The pEC50 is −log10 of the EC50, conventionally taken in molar units.

pEC50, pIC50: −log10 of the molar value. ≈ marks a conversion by molar mass, not a printed value. Calls of active or inactive are those of the source. No cut-off for these calls is given here.

The subject of data set [1] is Murine leukemia virus. Put plainly: Concentration inhibiting moloney murine leukemia retrovirus. It counts as functional. Summed up: (§1)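 SC-1 cells (3.5 × 10⁴ mL⁻¹) seeded in 5% FBS-MEM 1 day ahead. Compound dilutions added in triplicate, then 20-40 pfu Moloney virus per well, shaken at 0, 30 and 60 min. Incubated 5 days, 37 °C, 5% CO₂; viability checked for toxicity. Then UV 3 min, XC cells overlaid (2 × 10⁵ mL⁻¹), 4 days, 0.5% crystal violet stain, plaques counted. MIC₅₀ interpolated between two dilutions.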

Data set [2] can be described thus: Therapeutic index(TI) was measured as ratio of TD50 and MIC50 (Retrovirus). The note with it: retroviridae.
For data set [3], the system named is Murine leukemia virus. Put plainly: Inhibitory activity on moloney murine leukemia retrovirus. It counts as functional. The essentials: as §1
The test system of data set [4] is CCRF-CEM. Kind of data set: Inhibitory activity against T4-lymphocytes (CEM cell line) infected with HIV-1; active. It counts as functional, cell-based. Conditions: Homo sapiens.
Data set [5] deals with CCRF-CEM. Kind of data set: Inhibition of T4-lymphocytes (CEM cell line) infected with HIV-1. Conditions: Homo sapiens. The class given is functional, cell-based.
In data set [6] the test system is CCRF-CEM. Kind of data set: Inhibitory activity against T4-lymphocytes (CEM cell line) infected with HIV-1; inactive. Conditions: Homo sapiens. It counts as functional, cell-based.
For data set [7], the system named is Human immunodeficiency virus 1. Kind of data set: Inhibitory activity against HIV-1 in T4-lymphocytes (CEM cell line). The class given is functional, organism-based. The note with it: Human immunodeficiency virus 1, CCRF-CEM.
Data set [8] deals with CCRF-CEM. Kind of data set: Inhibitory activity against T4-lymphocytes (CEM cell line) infected with HIV-1; moderate. It counts as functional, cell-based. The note with it: Homo sapiens.

As to `Cc1cn([C@H]2C[C@H](N=[N+]=[N-])[C@@H](CO)O2)c(=O)[nH]c1=O` [ZIDOVUDINE], the MIC50 in data set [1] amounted to 0.0014 µg/mL (≈ 0.00524 µM). Moreover, the TI in data set [2] is over 714000 TD50/MIC50. In data set [3], this molecule returned a TD50 of over 100 µg/mL.
For the molecule `Cl.Cl.Cn1cc(NC(=O)c2cc(NC(=O)c3cc(NC(=O)c4ccc(C(=O)Nc5cc(C(=O)Nc6cc(C(=O)Nc7cc(C(=O)NCCC(=N)N)n(C)c7)n(C)c6)n(C)c5)nc4)cn3C)cn2C)cc1C(=O)NCCC(=N)N`, the TI in data set [2] was over 6.28 TD50/MIC50. Moreover, the outcome in data set [4] was Active. The molecule also showed a TD50 in data set [3] of over 100 µg/mL.
`Cn1cc(NC(=O)[C@@H]2CCC(N)=N2)cc1C(=O)NCCC(=N)N` gave a negative-log IC50 (pIC50) in data set [5] of under 3.90. In addition, in data set [6], the result was inactive.
In data set [7], `Cn1cc(NC(=O)c2cc(NC(=O)/C=C/C(=O)Nc3cc(C(=O)Nc4cc(C(=O)NCCC(=N)N)n(C)c4)n(C)c3)cn2C)cc1C(=O)NCCC(=N)N` gave a pEC50 of 5.86. Moreover, the outcome in data set [4] was Active.
On to `Cn1cc(NC(=O)c2cc(NC(=O)[C@H]3C[C@H]3C(=O)Nc3cc(C(=O)Nc4cc(C(=O)NCCC(=N)N)n(C)c4)n(C)c3)cn2C)cc1C(=O)NCCC(=N)N`, for which the Activity result in data set [8] is reported as “Moderate”. The molecule also showed a pEC50 in data set [7] of 4.37.
Consider `Cn1cc(NC(=O)c2cc(NC(=O)CCCCCCCCC(=O)Nc3cc(C(=O)Nc4cc(C(=O)NCCC(=N)N)n(C)c4)n(C)c3)cn2C)cc1C(=O)NCCC(=N)N`, for which the outcome in data set [6] was inactive.
On to `Cl.Cl.Cn1cc(NC(=O)c2cc(NC(=O)c3cc(NC(=O)/C=C\C(=O)Nc4cc(C(=O)Nc5cc(C(=O)Nc6cc(C(=O)NCCC(=N)N)n(C)c6)n(C)c5)n(C)c4)cn3C)cn2C)cc1C(=O)NCCC(=N)N`, for which the TI in data set [2] amounted to 7.52 TD50/MIC50. The TD50 in data set [3] came out at 84.29 µg/mL. In data set [6], the result was inactive.
`Cn1cc(NC(=O)c2cc(NC(=O)Nc3cc(C(=O)Nc4cc(C(=O)NCCC(=N)N)n(C)c4)n(C)c3)cn2C)cc1C(=O)NCCC(=N)N`: the Activity result in data set [8] is listed as “Moderate”. In data set [7], the pEC50 is 4.92.
For `Cn1cc(NC(=O)c2cc(NC(=O)CCCCCCC(=O)Nc3cc(C(=O)Nc4cc(C(=O)NCCC(=N)N)n(C)c4)n(C)c3)cn2C)cc1C(=O)NCCC(=N)N`, the result in data set [6] was inactive.
As to `Cl.Cl.Cn1cc(NC(=O)c2cc(NC(=O)c3cc(NC(=O)c4cccc(C(=O)Nc5cc(C(=O)Nc6cc(C(=O)Nc7cc(C(=O)NCCC(=N)N)n(C)c7)n(C)c6)n(C)c5)n4)cn3C)cn2C)cc1C(=O)NCCC(=N)N`, the TI in data set [2] was over 4.4 TD50/MIC50. Moreover, the outcome in data set [4] was Active. Further, the TD50 in data set [3] was over 100 µg/mL.
The molecule `Nc1ccn([C@H]2CC[C@@H](CO)O2)c(=O)n1` [ZALCITABINE] yielded an MIC50 in data set [1] of 0.74 µg/mL (≈ 3.5 µM). In addition, in data set [2], the TI is reported as over 135.14 TD50/MIC50. In data set [3], this molecule yielded a TD50 of over 100 µg/mL.
Take `Cn1cc(NC(=O)c2cc(NC(=O)c3cc(NC(=O)CCCCCCCCCCCCCCCCCCCCCCC(=O)Nc4cc(C(=O)Nc5cc(C(=O)Nc6cc(C(=O)NCCC(=N)N)n(C)c6)n(C)c5)n(C)c4)cn3C)cn2C)cc1C(=O)NCCC(=N)N`: in data set [5], the pIC50 is under 3.92. The result in data set [6] was inactive.
With `Cn1cc(NC(=O)c2cc(NC(=O)[C@H]3C[C@@H]3C(=O)Nc3cc(C(=O)Nc4cc(C(=O)NCCC(=N)N)n(C)c4)n(C)c3)cn2C)cc1C(=O)NCCC(=N)N`, in data set [8], the Activity result is “Moderate”. In data set [7], this molecule had a pEC50 of 5.46.
Regarding `Cn1cc(NC(=O)c2cc(NC(=O)c3cc(NC(=O)CCCCCCC(=O)Nc4cc(C(=O)Nc5cc(C(=O)Nc6cc(C(=O)NCCC(=N)N)n(C)c6)n(C)c5)n(C)c4)cn3C)cn2C)cc1C(=O)NCCC(=N)N`, the negative-log IC50 (pIC50) in data set [5] was under 4.00. In data set [6], the outcome was inactive.
With `Cn1cc(NC(=O)c2cc(NC(=O)[C@@H]3CCCC[C@H]3C(=O)Nc3cc(C(=O)Nc4cc(C(=O)NCCC(=N)N)n(C)c4)n(C)c3)cn2C)cc1C(=O)NCCC(=N)N`, in data set [8], the Activity result is “Moderate”. Moreover, in data set [7], the negative-log EC50 (pEC50) was 5.25. For the same molecule, in data set [5], the pIC50 is 3.74.
For `Cn1cc(NC(=O)c2cc(NC(=O)[C@H]3CCC[C@@H]3C(=O)Nc3cc(C(=O)Nc4cc(C(=O)NCCC(=N)N)n(C)c4)n(C)c3)cn2C)cc1C(=O)NCCC(=N)N` the same measures were “Moderate”, 4.33 and 3.77.
For the molecule `Cl.Cl.Cn1cc(NC(=O)c2cc(NC(=O)c3cc(NC(=O)[C@@H]4C5C=CC(C5)[C@H]4C(=O)Nc4cc(C(=O)Nc5cc(C(=O)Nc6cc(C(=O)NCCC(=N)N)n(C)c6)n(C)c5)n(C)c4)cn3C)cn2C)cc1C(=O)NCCC(=N)N`, the TI in data set [2] is listed as over 4.54 TD50/MIC50. Besides, the TD50 in data set [3] was over 100 µg/mL.
The like results for `Cl.Cl.Cn1cc(NC(=O)c2cc(NC(=O)c3cc(NC(=O)c4ccccc4C(=O)Nc4cc(C(=O)Nc5cc(C(=O)Nc6cc(C(=O)NCCC(=N)N)n(C)c6)n(C)c5)n(C)c4)cn3C)cn2C)cc1C(=O)NCCC(=N)N` were, in that order, over 1.26 TD50/MIC50 and over 100 µg/mL.
In turn, `Cn1cc(NC(=O)c2cc(NC(=O)c3cccc(C(=O)Nc4cc(C(=O)Nc5cc(C(=O)NCCC(=N)N)n(C)c5)n(C)c4)c3)cn2C)cc1C(=O)NCCC(=N)N` showed a pEC50 in data set [7] of 5.45. Also, the result in data set [4] was Active.
`Cn1cc(NC(=O)c2cc(NC(=O)CCCCCCCCCCC(=O)Nc3cc(C(=O)Nc4cc(C(=O)NCCC(=N)N)n(C)c4)n(C)c3)cn2C)cc1C(=O)NCCC(=N)N`: the Activity result in data set [8] is given as “Moderate”. Also, in data set [7], the pEC50 was 5.18. In data set [5], this molecule showed a pIC50 of 4.11.
In data set [7], `Cn1cc(NC(=O)c2cc(NC(=O)/C=C\C(=O)Nc3cc(C(=O)Nc4cc(C(=O)NCCC(=N)N)n(C)c4)n(C)c3)cn2C)cc1C(=O)NCCC(=N)N` showed a pEC50 of 6.46. Besides, the result in data set [4] was Active.
Consider `Cl.Cl.Cn1cc(NC(=O)c2cc(NC(=O)c3cc(NC(=O)/C=C/C(=O)Nc4cc(C(=O)Nc5cc(C(=O)Nc6cc(C(=O)NCCC(=N)N)n(C)c6)n(C)c5)n(C)c4)cn3C)cn2C)cc1C(=O)NCCC(=N)N`, for which the TI in data set [2] is listed as 625 TD50/MIC50. In addition, in data set [4], the result was Active. Moreover, in data set [3], the TD50 was 100 µg/mL.
As to `Cn1cc(NC(=O)c2cc(NC(=O)[C@H]3CC[C@@H]3C(=O)Nc3cc(C(=O)Nc4cc(C(=O)NCCC(=N)N)n(C)c4)n(C)c3)cn2C)cc1C(=O)NCCC(=N)N`, in data set [7], the pEC50 was 6.38. In addition, the outcome in data set [4] was Active.
Regarding `Cn1cc(NC(=O)[C@H]2CCC(N)=N2)cc1C(=O)NCCC(=N)N`, the pIC50 in data set [5] is under 3.90. For the same molecule, the outcome in data set [6] was inactive.
Take `Cl.Cl.Cn1cc(NC(=O)c2cc(NC(=O)c3cc(NC(=O)c4ccc(C(=O)Nc5cc(C(=O)Nc6cc(C(=O)Nc7cc(C(=O)NCCC(=N)N)n(C)c7)n(C)c6)n(C)c5)cc4)cn3C)cn2C)cc1C(=O)NCCC(=N)N`: the TI in data set [2] was over 25.13 TD50/MIC50. Moreover, the outcome in data set [4] was Active. Also, the TD50 in data set [3] is over 100 µg/mL.
`Cn1cc(NC(=O)c2cc(NC(=O)c3cc(NC(=O)CCC(=O)Nc4cc(C(=O)Nc5cc(C(=O)Nc6cc(C(=O)NCCC(=N)N)n(C)c6)n(C)c5)n(C)c4)cn3C)cn2C)cc1C(=O)NCCC(=N)N`: the result in data set [6] was inactive.
